Experiments:
[1] = test system: Fibroblast; assay: Incucyte cell viability with human fibroblast; format: toxicity, cell-based; conditions: 10 µM, compound concentration 10 uM; note: filed as whole numbers so only -1 and 0 and 1 occur
[2] = test system: HEK-293T; assay: Multiplex assay against HEK293T; format: toxicity, cell-based; conditions: human;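 for Population Tubulin-Different-Phenotype (%): share of the cells with healthy nuclei that show this phenotype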
In short: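 Cells were classed with CellPathfinder machine-learning gating, first as Hoechst high-intensity objects or normal cells, then (normal cells) as healthy, pyknosed or fragmented nuclei, and finally (pyknosed cells) as mitotic or apoptotic. Staining of live cells at seeding used Hoechst33342, BioTracker Green Microtubule Cytoskeleton Dye, MitoTracker Red and Annexin V Alexa Fluor 680, with imaging on a CQ1 microscope at 37°C and 5% CO2 after compound addition. Tubulin, mitochondrial-mass and membrane-permeability phenotypes are per cents of healthy-nucleus cells.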

[3] = 12 h, 1 µM, compound concentration 1 uM, replicate 1
[4] = 12 h, 1 µM, compound concentration 1 uM, replicate 2
[5] = 12 h, 10 µM, compound concentration 10 uM, replicate 1
[6] = 12 h, 10 µM, compound concentration 10 uM, replicate 2
[7] = 24 h, 1 µM, compound concentration 1 uM, replicate 1
[8] = 24 h, 1 µM, compound concentration 1 uM, replicate 2
[9] = 24 h, 10 µM, compound concentration 10 uM, replicate 1
[10] = 24 h, 10 µM, compound concentration 10 uM, replicate 2

**Q.** For `CNC(=O)c1cc(Oc2ccc(NC(=O)Nc3cc(C(C)(C)C)nn3-c3ccc4ncccc4c3)c(F)c2)ccn1` [REBASTINIB], which “Growth Rate” value ([1]; 0 h, replicate number 1, timepoint 0 hours) is on record?
**A.** 0

**Q.** And the “Growth Rate” value ([1]; 6 h, replicate number 2, timepoint 6 hours)?
**A.** 1

**Q.** And the “Growth Rate” value ([1]; 12 h, replicate number 1, timepoint 12 hours)?
**A.** 0

**Q.** What about the “Growth Rate” value ([1]; 18 h, replicate number 1, timepoint 18 hours) of the same compound?
**A.** 0

**Q.** And the “Growth Rate” value ([1]; 24 h, replicate number 1, timepoint 24 hours)?
**A.** 0

**Q.** And the “Population Apoptotic (%)” value [2, 3]?
**A.** 22%

**Q.** And the “Population Fragmented Nuclei (%)” value [2, 3]?
**A.** 22%

**Q.** What about the “Population Healthy Nuclei (%)” value [2, 3] of the same compound?
**A.** 66%

**Q.** And the “Population Hoechst High Intensity Objects (%)” value [2, 3]?
**A.** 15%

**Q.** And the “Population Membrane Permeable-Phenotype (%)” value [2, 3]?
**A.** 11%

**Q.** And the “Population Mitochondria Different-Phenotype (%)” value [2, 3]?
**A.** 4%

**Q.** And the “Population Mitotic Cells (%)” value [2, 3]?
**A.** 77%

**Q.** And the “Population Normal (%)” value [2, 3]?
**A.** 84%

**Q.** And the “Population Pyknosed Nuclei (%)” value [2, 3]?
**A.** 10%

**Q.** What about the “Population Tubulin-Different-Phenotype (%)” value [2, 3] of the same compound?
**A.** 3%

**Q.** And the “Total Cell Count” value [2, 3]?
**A.** 638

**Q.** What about the “Population Apoptotic (%)” value [2, 4] of the same compound?
**A.** 11%

**Q.** What about the “Population Fragmented Nuclei (%)” value [2, 4] of the same compound?
**A.** 11%

**Q.** What about the “Population Healthy Nuclei (%)” value [2, 4] of the same compound?
**A.** 85%

**Q.** And the “Population Hoechst High Intensity Objects (%)” value [2, 4]?
**A.** 4%

**Q.** What about the “Population Membrane Permeable-Phenotype (%)” value [2, 4] of the same compound?
**A.** 7%

**Q.** What about the “Population Mitochondria Different-Phenotype (%)” value [2, 4] of the same compound?
**A.** 3%

**Q.** What about the “Population Mitotic Cells (%)” value [2, 4] of the same compound?
**A.** 88%

**Q.** And the “Population Normal (%)” value [2, 4]?
**A.** 95%

**Q.** And the “Population Pyknosed Nuclei (%)” value [2, 4]?
**A.** 3%

**Q.** What about the “Population Tubulin-Different-Phenotype (%)” value [2, 4] of the same compound?
**A.** 6%

**Q.** What about the “Total Cell Count” value [2, 4] of the same compound?
**A.** 1893

**Q.** And the “Population Apoptotic (%)” value [2, 5]?
**A.** 29%

**Q.** And the “Population Fragmented Nuclei (%)” value [2, 5]?
**A.** 11%

**Q.** What about the “Population Healthy Nuclei (%)” value [2, 5] of the same compound?
**A.** 41%

**Q.** And the “Population Hoechst High Intensity Objects (%)” value [2, 5]?
**A.** 16%

**Q.** What about the “Population Membrane Permeable-Phenotype (%)” value [2, 5] of the same compound?
**A.** 13%

**Q.** What about the “Population Mitochondria Different-Phenotype (%)” value [2, 5] of the same compound?
**A.** 34%

**Q.** And the “Population Mitotic Cells (%)” value [2, 5]?
**A.** 70%

**Q.** What about the “Population Normal (%)” value [2, 5] of the same compound?
**A.** 83%

**Q.** What about the “Population Pyknosed Nuclei (%)” value [2, 5] of the same compound?
**A.** 46%

**Q.** And the “Population Tubulin-Different-Phenotype (%)” value [2, 5]?
**A.** 88%

**Q.** What about the “Total Cell Count” value [2, 5] of the same compound?
**A.** 515

**Q.** And the “Population Apoptotic (%)” value [2, 6]?
**A.** 35%

**Q.** And the “Population Fragmented Nuclei (%)” value [2, 6]?
**A.** 3%

**Q.** And the “Population Healthy Nuclei (%)” value [2, 6]?
**A.** 78%

**Q.** What about the “Population Hoechst High Intensity Objects (%)” value [2, 6] of the same compound?
**A.** 6%

**Q.** And the “Population Membrane Permeable-Phenotype (%)” value [2, 6]?
**A.** 9%

**Q.** What about the “Population Mitochondria Different-Phenotype (%)” value [2, 6] of the same compound?
**A.** 55%

**Q.** And the “Population Mitotic Cells (%)” value [2, 6]?
**A.** 64%

**Q.** What about the “Population Normal (%)” value [2, 6] of the same compound?
**A.** 93%

**Q.** And the “Population Pyknosed Nuclei (%)” value [2, 6]?
**A.** 18%

**Q.** And the “Population Tubulin-Different-Phenotype (%)” value [2, 6]?
**A.** 97%

**Q.** What about the “Total Cell Count” value [2, 6] of the same compound?
**A.** 672

**Q.** And the “Population Apoptotic (%)” value [2, 7]?
**A.** 13%

**Q.** And the “Population Fragmented Nuclei (%)” value [2, 7]?
**A.** 19%

**Q.** And the “Population Healthy Nuclei (%)” value [2, 7]?
**A.** 74%

**Q.** And the “Population Hoechst High Intensity Objects (%)” value [2, 7]?
**A.** 12%

**Q.** What about the “Population Membrane Permeable-Phenotype (%)” value [2, 7] of the same compound?
**A.** 23%

**Q.** What about the “Population Mitochondria Different-Phenotype (%)” value [2, 7] of the same compound?
**A.** 2%

**Q.** And the “Population Mitotic Cells (%)” value [2, 7]?
**A.** 86%

**Q.** And the “Population Normal (%)” value [2, 7]?
**A.** 87%

**Q.** And the “Population Pyknosed Nuclei (%)” value [2, 7]?
**A.** 5%

**Q.** What about the “Population Tubulin-Different-Phenotype (%)” value [2, 7] of the same compound?
**A.** 3%

**Q.** And the “Total Cell Count” value [2, 7]?
**A.** 727

**Q.** What about the “Population Apoptotic (%)” value [2, 8] of the same compound?
**A.** 3%

**Q.** And the “Population Fragmented Nuclei (%)” value [2, 8]?
**A.** 28%

**Q.** And the “Population Healthy Nuclei (%)” value [2, 8]?
**A.** 69%

**Q.** What about the “Population Hoechst High Intensity Objects (%)” value [2, 8] of the same compound?
**A.** 8%

**Q.** What about the “Population Membrane Permeable-Phenotype (%)” value [2, 8] of the same compound?
**A.** 9%

**Q.** And the “Population Mitochondria Different-Phenotype (%)” value [2, 8]?
**A.** 0%

**Q.** And the “Population Mitotic Cells (%)” value [2, 8]?
**A.** 96%

**Q.** What about the “Population Normal (%)” value [2, 8] of the same compound?
**A.** 91%

**Q.** What about the “Population Pyknosed Nuclei (%)” value [2, 8] of the same compound?
**A.** 1%

**Q.** What about the “Population Tubulin-Different-Phenotype (%)” value [2, 8] of the same compound?
**A.** 7%

**Q.** And the “Total Cell Count” value [2, 8]?
**A.** 2966

**Q.** And the “Population Apoptotic (%)” value [2, 9]?
**A.** 46%

**Q.** And the “Population Fragmented Nuclei (%)” value [2, 9]?
**A.** 14%

**Q.** And the “Population Healthy Nuclei (%)” value [2, 9]?
**A.** 44%

**Q.** And the “Population Hoechst High Intensity Objects (%)” value [2, 9]?
**A.** 15%

**Q.** What about the “Population Membrane Permeable-Phenotype (%)” value [2, 9] of the same compound?
**A.** 8%

**Q.** And the “Population Mitochondria Different-Phenotype (%)” value [2, 9]?
**A.** 58%

**Q.** And the “Population Mitotic Cells (%)” value [2, 9]?
**A.** 53%

**Q.** And the “Population Normal (%)” value [2, 9]?
**A.** 84%

**Q.** What about the “Population Pyknosed Nuclei (%)” value [2, 9] of the same compound?
**A.** 40%

**Q.** What about the “Population Tubulin-Different-Phenotype (%)” value [2, 9] of the same compound?
**A.** 92%

**Q.** What about the “Total Cell Count” value [2, 9] of the same compound?
**A.** 485

**Q.** What about the “Population Apoptotic (%)” value [2, 10] of the same compound?
**A.** 43%

**Q.** And the “Population Fragmented Nuclei (%)” value [2, 10]?
**A.** 3%

**Q.** What about the “Population Healthy Nuclei (%)” value [2, 10] of the same compound?
**A.** 81%

**Q.** And the “Population Hoechst High Intensity Objects (%)” value [2, 10]?
**A.** 5%

**Q.** What about the “Population Membrane Permeable-Phenotype (%)” value [2, 10] of the same compound?
**A.** 7%

**Q.** What about the “Population Mitochondria Different-Phenotype (%)” value [2, 10] of the same compound?
**A.** 63%

**Q.** What about the “Population Mitotic Cells (%)” value [2, 10] of the same compound?
**A.** 56%

**Q.** And the “Population Normal (%)” value [2, 10]?
**A.** 94%

**Q.** What about the “Population Pyknosed Nuclei (%)” value [2, 10] of the same compound?
**A.** 15%

**Q.** And the “Population Tubulin-Different-Phenotype (%)” value [2, 10]?
**A.** 98%

**Q.** And the “Total Cell Count” value [2, 10]?
**A.** 674

Reference: ChEMBL document CHEMBL4689842, “EUbOPEN Chemogenomics Library wave 1” (2021)
